Results from PubChem BioAssay.
Activity calls are given as the source filed them.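 Rule for the calls, unless noted: active = duplicate-averaged activation above buffer control mean plus 5 SD of those controls; inactive = the rest.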

Columns and labels:
[1] = nonspecific flux increase, KCNQ1-free cells – parental CHO cells, counter-screen for KCNQ1 potentiator project (AID 493006); conditions: parental CHO-K1 cells, FluxOR thallium flux, at 10 µM; hits give high values;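 for activation: fluorescence ratio of max minus min over baseline after K+ and Tl+ depolarization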
In short: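 Material: untransfected host CHO-K1 cells with FluxOR thallium dye. Timing: overnight 37 °C plating, 90 min RT dye, 20 min compound. Detection: kinetic FluxOR fluorescence, 10 s baseline, 110 s after stimulus. Read-out basis: max-minus-min fluorescence over baseline, percent of buffer-to-R-L3 span. Replicates: duplicate wells per compound, percent values averaged.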

[2] = target: Potassium voltage-gated channel subfamily KQT member 1 (Homo sapiens) (UniProt P51787); assay: enhancement of KCNQ1 channel thallium flux – FluxOR thallium flux, CHO cells, duplicates, confirmation (AID 493007;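 active = potentiation averaged over duplicate wells exceeding buffer-only control mean by more than 3 SD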;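 for outcome: cells depolarized by a potassium plus thallium sulfate stimulus after compound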); conditions: KCNQ1 cell line, FluxOR thallium flux fluorescence, at 10 µM; hits give high values, % of reference activator effect, buffer zero
Potassium voltage-gated channel subfamily KQT member 1 (Homo sapiens), sequence (P51787 whole entry, looked up): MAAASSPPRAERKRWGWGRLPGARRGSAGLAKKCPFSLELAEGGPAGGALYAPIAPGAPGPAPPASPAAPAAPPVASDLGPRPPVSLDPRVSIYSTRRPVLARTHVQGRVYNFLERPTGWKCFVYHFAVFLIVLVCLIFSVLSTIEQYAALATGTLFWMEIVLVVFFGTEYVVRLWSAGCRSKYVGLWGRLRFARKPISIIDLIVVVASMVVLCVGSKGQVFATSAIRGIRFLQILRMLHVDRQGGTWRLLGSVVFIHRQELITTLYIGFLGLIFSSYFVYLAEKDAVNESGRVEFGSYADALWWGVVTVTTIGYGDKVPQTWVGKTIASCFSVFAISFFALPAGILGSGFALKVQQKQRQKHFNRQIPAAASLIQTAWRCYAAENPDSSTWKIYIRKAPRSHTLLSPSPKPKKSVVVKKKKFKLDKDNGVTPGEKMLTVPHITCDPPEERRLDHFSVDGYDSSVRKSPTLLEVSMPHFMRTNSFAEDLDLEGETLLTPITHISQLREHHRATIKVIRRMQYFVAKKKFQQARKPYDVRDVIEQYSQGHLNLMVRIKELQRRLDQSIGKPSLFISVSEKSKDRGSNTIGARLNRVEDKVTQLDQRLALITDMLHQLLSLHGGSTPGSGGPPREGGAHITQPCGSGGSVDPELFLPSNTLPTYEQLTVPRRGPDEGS
In short: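 Test system – KCNQ1-expressing CHO cell line · Incubation – FluxOR dye loading 90 min, compound exposure 20 min, room temperature · Detection – FluxOR Tl+ flux fluorescence, 10 s baseline plus 110 s recording · Controls – buffer-only wells as 0% and R-L3 activator as 100%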

[3] = target: Potassium voltage-gated channel subfamily KQT member 2 (Rattus norvegicus) (UniProt O88943); assay: KCNQ2 thallium flux enhancement – KCNQ2-CHO-K1 cells, selectivity assay for KCNQ1 potentiator project (AID 493009;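 active = mean duplicate potentiation above the buffer control mean plus 5 SD of buffer wells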;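 note: assay conditions were tuned for KCNQ1 rather than KCNQ2 modulators; signal is max minus min fluorescence divided by baseline after thallium stimulus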); conditions: FluxOR thallium flux fluorescence, at 10 µM; hits give high values, scaled: buffer 0, activator control 100
Potassium voltage-gated channel subfamily KQT member 2 (Rattus norvegicus), sequence (O88943 whole entry, looked up): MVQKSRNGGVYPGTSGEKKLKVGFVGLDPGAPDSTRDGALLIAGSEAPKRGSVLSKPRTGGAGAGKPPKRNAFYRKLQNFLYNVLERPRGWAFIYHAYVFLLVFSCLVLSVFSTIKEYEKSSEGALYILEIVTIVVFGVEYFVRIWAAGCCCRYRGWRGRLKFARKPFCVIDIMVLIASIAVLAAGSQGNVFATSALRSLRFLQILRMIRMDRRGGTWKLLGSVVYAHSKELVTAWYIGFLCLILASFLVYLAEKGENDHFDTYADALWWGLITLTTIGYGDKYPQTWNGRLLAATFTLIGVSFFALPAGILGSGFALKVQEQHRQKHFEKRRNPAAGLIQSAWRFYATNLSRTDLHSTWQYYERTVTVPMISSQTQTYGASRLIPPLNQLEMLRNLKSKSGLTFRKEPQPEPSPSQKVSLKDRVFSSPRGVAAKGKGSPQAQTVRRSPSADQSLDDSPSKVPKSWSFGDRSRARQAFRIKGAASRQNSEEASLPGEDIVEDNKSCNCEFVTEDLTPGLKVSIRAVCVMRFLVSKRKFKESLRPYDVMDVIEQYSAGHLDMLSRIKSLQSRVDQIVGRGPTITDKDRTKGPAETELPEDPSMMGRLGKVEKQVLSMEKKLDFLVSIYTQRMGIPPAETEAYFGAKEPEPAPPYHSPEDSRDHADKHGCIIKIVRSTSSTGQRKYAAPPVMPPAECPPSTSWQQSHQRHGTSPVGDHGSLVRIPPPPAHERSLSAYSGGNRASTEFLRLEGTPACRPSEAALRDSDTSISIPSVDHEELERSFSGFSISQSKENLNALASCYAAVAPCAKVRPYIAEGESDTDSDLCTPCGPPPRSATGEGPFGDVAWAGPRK

[4] = target: Potassium voltage-gated channel subfamily KQT member 1 (Homo sapiens) (UniProt P51787); assay: KCNQ1 activators by electrophysiology – IonWorks patch clamp, KCNQ1-CHO cells, orthogonal assay for KCNQ1 potentiator project, confirmation (AID 493184;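 active = current rise at least 3 SD above the untreated control mean in each of two repeat wells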;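 for current potentiation: percent change of the same well's current before compound addition so 0% = no change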); conditions: automated patch clamp current, at 10 µM; hits give high values
In short: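 Read-out: Percent current increase versus pre-compound level | Assay system: CHO cells carrying KCNQ1 | Measured by: Automated perforated-patch electrophysiology | Medium: External bath solution at pH 7.4 | Dosing: One dose, 10 µM final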

SMILES | outcome [1] | outcome [2] | outcome [3] | outcome [4] | activation [1] | potentiation [2] | potentiation [3] | current potentiation [4]
CC1SCC(=NOCc2c(Cl)cccc2Cl)CS1 (stereo not given) | inactive | inactive | inactive | inactive |  |  |  | 
N=c1sccn1CC(=O)N1N=C(c2ccc(Cl)cc2)CC1c1ccco1 (stereo not given) | inactive | inactive | inactive | inactive |  |  |  | 
OCCCCNCc1ccc(OCc2ccc(Cl)cc2)cc1 |  |  |  | inactive | 220% (active) | 292% (active) | 332% (active) | 
Cc1cnc(NC(=O)c2ccc(-c3nc4ccccc4s3)o2)s1 | inactive | inactive | inactive | inactive |  |  |  | 
Cc1ccc(C2=NOC(=O)/C2=C\C=C\c2ccccc2)cc1 | inactive | inactive | inactive | inactive |  |  |  | 
O=C(Cn1ncc2c(=O)oc3ccccc3c21)N1CCN(C(=O)c2ccco2)CC1 | inactive | inactive | inactive | inactive |  |  |  | 
O=C(COc1ccccc1[N+](=O)[O-])Nc1cccnc1 |  |  |  | inactive | 186% (active) | 41.5% (active) | 172% (active) | 
CCOC(=O)Cc1cc(=O)n2[nH]c(C)c(-c3ccc(Cl)cc3)c2n1 | inactive | inactive | inactive | inactive |  |  |  | 
CCOC(=O)c1sc(C)nc1C1CCN(C(=O)OCC)CC1 | inactive | inactive | inactive | inactive |  |  |  | 
O=C(CN1C(=O)CNC1=O)Nc1cccc(C(F)(F)F)c1 | inactive | inactive | inactive | inactive |  |  |  | 
OCCN1CCN(C2CCC(c3ccc(F)cc3)c3ccc(F)cc32)CC1 (stereo not given) | inactive | inactive | inactive | inactive |  |  |  | 
O=C(O)CCC(=O)Nc1ccc(S(=O)(=O)c2ccc(NC(=O)CCC(=O)O)cc2)cc1 | inactive | inactive | inactive | inactive |  |  |  | 
C/C(=N\NC(=S)Nc1cccc(C)c1)c1ccco1 | inactive |  |  | inactive |  | 35% (active) | 166% (active) | 
COc1ccc(OC)c(S(=O)(=O)CC(O)CS(=O)(=O)c2ccccc2)c1 (stereo not given) | inactive | inactive | inactive | inactive |  |  |  | 
CCOc1ccc(NC(=S)NC(=O)c2ccco2)cc1 | inactive |  |  | inactive |  | 29% (active) | 180% (active) | 
Cc1cc(C)cc(C(=O)OCC(=O)NCC(F)(F)F)c1 | inactive | inactive | inactive | inactive |  |  |  | 
COc1ccc(CCNC(=O)c2c(C)nc3ccccn23)cc1 | inactive | inactive | inactive | inactive |  |  |  | 
O=c1ccc(-c2ccc(S(=O)(=O)Nc3ccccc3)o2)n[nH]1 | inactive | inactive | inactive | inactive |  |  |  | 
Cc1cccc(NC(=O)c2ccc(COc3ccccc3[N+](=O)[O-])o2)n1 | inactive | inactive | inactive | inactive |  |  |  | 
C=CCNC(=S)Nc1sc2c(c1C(=O)OCC)CC(C)(CC)OC2 (stereo not given) |  |  |  | inactive | 318% (active) | 49.5% (active) | 254% (active) | 

SMILES | outcome [1] | outcome [2] | outcome [3] | outcome [4] | activation [1] | potentiation [2] | potentiation [3] | current potentiation [4]
c1ccc(CCCNc2ncnc3nc[nH]c23)cc1 |  |  |  | inactive | 316% (active) | 78.5% (active) | 291% (active) | 
O=C1CCC(c2ccc(-n3ccnc3)cc2)=NN1 | inactive | inactive | inactive | inactive |  |  |  | 
Cc1cccc(C(=O)NC(=S)N(C)C2CCCCC2)c1 |  |  |  | inactive | 268% (active) | 72.5% (active) | 326% (active) | 
COc1ccc(-c2cc3nc(C)c(CCC(=O)NC(C)CCc4ccco4)c(C)n3n2)c(OC)c1 (stereo not given) | inactive | inactive | inactive | inactive |  |  |  | 
O=C(NCC1CCCO1)c1ccccc1OCc1ccc(F)cc1 (stereo not given) | inactive | inactive | inactive | inactive |  |  |  | 
C(=N\NC(=Nc1ccccc1)c1ccccn1)/c1ccccn1 | inactive | inactive | inactive | inactive |  |  |  | 
O=C(NC(=S)Nc1nc2c(s1)CSc1ccccc1-2)c1ccccc1 |  |  |  | inactive | 170% (active) | 68.5% (active) | 147% (active) | 
CCCc1cc(=O)n2[nH]cc(-c3ccc(Cl)cc3)c2n1 |  |  |  | inactive | 168% (active) | 36% (active) | 164% (active) | 
Cc1snnc1C(=O)NC(=S)Nc1ccccc1 |  |  |  | inactive | 205% (active) | 90% (active) | 270% (active) | 
CCCCCn1c(=S)[nH]c2ncccc2c1=O |  |  |  | inactive | 206% (active) | 39.5% (active) | 200% (active) | 
Oc1c(Cl)cc(Cl)c2cccnc12 |  |  |  | inactive | 148% (active) | 67% (active) | 211% (active) | 
Cn1c(=O)c2nc3ccccc3nc2n(C)c1=O |  |  |  | inactive | 168% (active) | 30.5% (active) | 184% (active) | 
COC(=O)C1SCC2C(=O)N(Cc3ccc(F)cc3)CC(=O)N21 (stereo not given) | inactive |  |  | inactive |  | 46.5% (active) | 178% (active) | 
CC(C)c1ccc(C(=O)NC2=NCCS2)cc1 | inactive | inactive | inactive | inactive |  |  |  | 
CC(CCc1ccccc1)NC(=O)c1ccccc1C(=O)O (stereo not given) | inactive | inactive | inactive | inactive |  |  |  | 
CCC(Cc1ccccc1)n1c(=S)[nH]c2ccccc2c1=O (stereo not given) | inactive |  | inactive | inactive |  | 19% (active) |  | 
CC1(C)CC(=O)C2=C(C1)N(c1cccc(Cl)c1)C(=O)NC2(C(F)(F)F)C(F)(F)F | inactive |  | inactive | inactive |  | 19.5% (active) |  | 
CC(=O)N[C@H]1[C@H](OC2CCCCC2)O[C@H](COC(C)=O)[C@@H](OC(C)=O)[C@@H]1OC(C)=O | inactive | inactive | inactive | inactive |  |  |  | 
O=C(NC(=S)N1CCN(c2ccccc2)CC1)c1ccccc1 |  |  |  | inactive | 226% (active) | 71% (active) | 281% (active) | 
CCN1C(=O)/C(=C/c2ccc(C)s2)NC1=S |  |  |  | inactive | 208% (active) | 57.5% (active) | 258% (active) | 

SMILES | outcome [1] | outcome [2] | outcome [3] | outcome [4] | activation [1] | potentiation [2] | potentiation [3] | current potentiation [4]
CCOc1ccc(NC(=O)CN(C)C(=O)C2CCN(c3ncnc4sc(C)c(C)c34)CC2)cc1OCC | inactive | inactive | inactive | inactive |  |  |  | 
COCCNC(=O)C1CCN(S(=O)(=O)N2CCC3(CC2)OCCO3)CC1 | inactive | inactive | inactive | inactive |  |  |  | 
CC1=NN(C(=O)c2csc(C)c2C)C(O)(C(F)(F)F)C1 (stereo not given) | inactive | inactive | inactive | inactive |  |  |  | 
Cc1ccc(C(=O)Sc2cccccc2=O)cc1 |  |  |  | inactive | 230% (active) | 37.5% (active) | 228% (active) | 
CC(=O)N1N=C(N)SC12CCCC2 | inactive | inactive | inactive | inactive |  |  |  | 
CN(C)CCCNc1nc2sc3c(c2c(=O)n1CCc1ccccc1)CCCCC3 | inactive | inactive | inactive | inactive |  |  |  | 
COc1cccc(OC)c1C(=O)Nc1ccc(C(=O)NCc2ccccc2)cc1 | inactive | inactive | inactive | inactive |  |  |  | 
Oc1ccc2ccccc2c1N=Nc1nccs1 |  |  |  | inactive | 328% (active) | 258% (active) | 426% (active) | 
O=c1c(Cl)c(Cl)cnn1Cc1nnc(-c2ccccc2Br)o1 | inactive | inactive | inactive |  |  |  |  | 14.7% (active)
CCOc1ccccc1NC(=S)NC(=O)c1ccco1 |  |  |  | inactive | 172% (active) | 35% (active) | 184% (active) | 
O=C(c1c[nH]c(C(=O)C(Cl)(Cl)Cl)c1)c1ccc(F)cc1Cl |  |  |  | inactive | 145% (active) | 47% (active) | 160% (active) | 
CCOC(=O)c1c(-c2ccccc2)csc1NC(=S)NC |  |  |  | inactive | 286% (active) | 130% (active) | 324% (active) | 
CNC(=O)c1cc(-c2ccc(Cl)cc2)n(-c2ccccc2)n1 | inactive | inactive | inactive | inactive |  |  |  | 
COc1ccc(NC(=O)C(=O)NNC(=O)C(C)Oc2ccc(Cl)cc2Cl)cc1 (stereo not given) |  |  |  | inactive | 481% (active) | 177% (active) | 492% (active) | 
Cn1ccnc1SCC(=O)NC1CC1 | inactive | inactive | inactive | inactive |  |  |  | 
O=c1c2cc(NC(=S)NCCCN3CCC(Cc4ccccc4)CC3)ccc2nc2n1CCCCC2 | inactive | inactive | inactive | inactive |  |  |  | 
Fc1ccc(/C=N/NC(=S)Nc2ccc(Cl)cc2)cc1F | inactive | inactive | inactive | inactive |  |  |  | 
COc1ccc(NC(=S)N2CCC(C(O)(c3ccccc3)c3ccccc3)CC2)cc1 | inactive | inactive |  | inactive |  |  | 186% (active) | 
COc1ccc(NC(=S)NC(=O)c2ccc(Br)o2)cc1 |  |  |  | inactive | 146% (active) | 45.5% (active) | 195% (active) | 
O=C(NC(=S)N1CCCC(C(F)(F)F)C1)c1ccc(F)cc1 (stereo not given) |  |  |  | inactive | 296% (active) | 66.5% (active) | 260% (active) | 
